# From PubChem BioAssay
# CYP2C9 act: CYP2C9 (human) activation. P11712. recombinant CYP2C9, luciferin-H conversion, luminescence; stronger effect = higher value; factor 1 = untreated enzyme, 0 = blocked. activation factor at 5 µM. 96,000 tested, 1.4% active. AID 1024;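 active means activation factor of 2 or more for CYP2C9 at a 5 µM dose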;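 further: 0 = sulfaphenazole-blocked wells and 1 = vehicle-only wells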
# Target sequence (P11712 whole entry, looked up): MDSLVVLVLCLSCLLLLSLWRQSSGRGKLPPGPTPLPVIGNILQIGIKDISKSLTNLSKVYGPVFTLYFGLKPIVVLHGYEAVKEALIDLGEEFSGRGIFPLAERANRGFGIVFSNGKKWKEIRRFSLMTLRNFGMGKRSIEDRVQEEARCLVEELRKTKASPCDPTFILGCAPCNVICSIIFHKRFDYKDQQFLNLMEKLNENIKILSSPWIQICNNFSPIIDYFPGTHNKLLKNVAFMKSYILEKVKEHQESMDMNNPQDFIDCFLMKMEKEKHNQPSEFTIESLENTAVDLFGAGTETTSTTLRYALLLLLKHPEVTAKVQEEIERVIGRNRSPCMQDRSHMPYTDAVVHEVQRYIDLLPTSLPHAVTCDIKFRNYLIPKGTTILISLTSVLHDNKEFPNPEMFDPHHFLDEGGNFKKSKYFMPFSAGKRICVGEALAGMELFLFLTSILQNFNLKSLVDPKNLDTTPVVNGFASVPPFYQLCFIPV
# Rev-RRE block: disrupts HIV-1 Rev binding to RRE RNA; 97,000 tested, 0.79% active; Rev peptide-RRE RNA binding, FRET; inhibition, % at 8 µM;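 active means inhibition above the screen-wide mean plus 3 SD, cut at about 35% in these data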;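 further: 0% = median DMSO wells and 100% = median Neomycin B control wells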
# Target sequence (P05866 whole entry, looked up): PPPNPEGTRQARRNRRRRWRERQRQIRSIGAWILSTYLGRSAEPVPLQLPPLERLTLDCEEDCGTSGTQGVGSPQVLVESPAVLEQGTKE
#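 Assay system: Labelled RRE RNA duplex and labelled Rev peptide | Times: 5 min preincubation and 15 min binding, 25 °C | Detection: FRET, ex 480 nm, em 540 and 671 nm | Evaluation: % inhibition of FRET ratio versus controls | Benchmarks: DMSO wells as 0% and neomycin B wells as 100% inhibition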
# Cav32 inh: inhibitors of human Cav3.2 T-type calcium channel; B-score at 10 µM; 100,000 tested, 4% active; O95180; Cav3.2-expressing cells, Fluo-4 calcium fluorescence FDSS; stronger effect = lower value;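 active means single-dose well whose peak fluorescence ratio is a statistical outlier from its plate by either plate-standardised score or position-corrected B-score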
# CYP2C19 activ: increases human CYP2C19 enzyme activity. AID 1025. P33261. 96,000 tested, under 10 active. activation factor at 5 µM. recombinant CYP2C19, luciferin-H EGE luminescence; stronger effect = higher value; 0 = fully inhibited enzyme, 1 = untreated enzyme;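 active means activation factor of at least 2 at 5 µM in the primary screen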;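 further: 0 = wells with 2.5 mM tranylcypromine and 1 = vehicle-only wells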
# CYP2C19 inh: human CYP2C19 inhibition; P33261; CYP2C19 Supersomes, luciferin-H EGE luminescence, 30 min; inhibition, % at 5 µM; 96,000 tested, 21% active; AID 778;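 active means CYP2C19 inhibition above a set limit at 5 µM in the primary screen, cut at about 50% in these data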;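 further: plate controls were negative control wells for no effect and 2.5 mM tranylcypromine positive control for full effect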
# CYP2C9 inhib: inhibitors of human CYP2C9. CYP2C9 Supersomes, luciferin-H conversion, luminescence. inhibition, % at 5 µM. AID 777. 96,000 tested, 20% active;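 active means blocking of liver enzyme CYP2C9 beyond about 50% at 5 µM, limit read from the data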
# An asterisk follows results filed as active; . = no result given. An excerpt weighted towards active compounds, which were near 27% of everything screened.
SMILES,CYP2C9 act,Rev-RRE block,Cav32 inh,CYP2C19 activ,CYP2C19 inh,CYP2C9 inhib
Cc1ccc(NC2c3ccccc3C(=O)N2CCN2CCOCC2)cc1 (configuration not stated),0.7,8.8,1.3,0.2,81.5*,27.1
CSc1nc(NCc2ccco2)c2c3c(sc2n1)CN(C)CC3,.,10.4,1.32,.,.,.
COc1ccc(NC(=O)CCc2c(C)nc3nc(C)nn3c2C)cc1,1,0.2,0.344,1,-4.5,0.0
COc1cc(C(=O)NCCc2nc3ccccc3n2C)cc(OC)c1OC,.,3.6,0.59,.,.,.
CCOC(=O)c1[nH]c2cc3c(cc2c1NC(=O)CN1CCC(C)CC1)OCO3,0.3,0.1,.,0.4,61.4*,67.8*
Cc1[nH]c2ccccc2c1SCC(=O)N1CCCc2ccccc21,0.9,10.8,-4.85*,0.2,75.9*,8.7
CNC(=O)NC(=O)CSc1nnc(-c2ccco2)n1Cc1ccccc1,1.1,8.1,0.636,1.1,-11.3,-6.2
CC1(C)CC(=O)N(CC(=O)NCc2ccccc2)c2ccccc2S1(=O)=O,0.6,10.1,0.974,0.3,69.3*,38.7
Cn1c(/C=C/c2ccc([N+](=O)[O-])o2)nc2ccccc2c1=O,0.9,15.2,-0.775,.,.,13.1
COc1cc(OC)c(OC)cc1/C=N/N(C)c1ccccc1,0.3,-1.1,-1.07,0.7,32.6,70.2*
COc1ccc(-n2c(=O)c3ccccc3n(CC(=O)Nc3cc(C)on3)c2=O)cc1OC,0.7,4.2,.,0.9,8.3,25.7
CC1Cc2nc(SCC(=O)Nc3ccc4c(c3)OCO4)n(Cc3ccccc3)c(=O)c2S1 (configuration not stated),0.3,3.1,-3.41,0.2,83.5*,74.8*
CC(C)OC(=O)CSc1nnc(Cc2ccccc2)n1C,1,6.5,-0.356,0.7,25.9,-2.4
O=C(Cc1cccc2ccccc12)NNC(=O)c1cccs1,1,8.6,0.891,0.6,40.8,-2.1
O=C(CN(c1ccc(F)cc1)S(=O)(=O)c1ccc2c(c1)OCCO2)NCc1ccccc1,0.9,9.1,1.28,0.9,8.3,12.5
C=CCNc1ccc(F)c(F)c1N1CCCCCC1=O,1.6,8.1,0.145,0.8,15.4,-60.2
COc1ccc(NC(=S)Nc2ccccn2)c(OC)c1,0.8,3.6,-0.7,0.7,32.9,15.0
COc1ccc(OC)c(S(=O)(=O)N2CCN(c3c(C)cccc3C)CC2)c1,0,11.7,-7.31*,0.5,50.5*,97.7*
Cc1[nH]n(-c2ccccc2)c(=O)c1CCOC(=O)c1cccc(C(F)(F)F)c1,1,3.8,-2.04,0.2,78.2*,-2.0
COc1ccc(-c2nn(-c3ccccc3)cc2C(=O)n2nnc3ccccc32)cc1,1.2,2.9,0.398,0.9,7.5,-21.6
COn1c(SCc2ccccc2)nc2ccccc2c1=O,0.6,12.6,-2.41,0.6,35.2,38.5
CCN1CCN(Cc2nc3c(c(=O)[nH]c(=O)n3C)n2Cc2ccccc2Cl)CC1,.,1.8,0.331,.,.,.
CC1=C(C(=O)NCc2ccccc2)C(c2ccccc2OCC(N)=O)NC(=O)N1 (configuration not stated),0.5,7.7,1.32,1.1,-5.5,45.3
C=CCn1cc(C(=O)NCCCOCC)c(=O)c2cc(S(=O)(=O)N(CC)CC)ccc21,0.4,4.0,0.706,0.8,24.2,55.7*
COC(=O)c1ccc(C2C(Oc3ccc(OC)cc3)C(=O)N2CCc2ccc(F)cc2)cc1 (configuration not stated),0.7,4.1,-0.959,0.4,56.2*,25.1
SMILES,CYP2C9 act,Rev-RRE block,Cav32 inh,CYP2C19 activ,CYP2C19 inh,CYP2C9 inhib
CN(CC(=O)Nc1cccnc1)S(=O)(=O)c1ccccc1,0.8,-0.9,1.05,0.9,14.4,19.4
CCCC/C(O)=N\S(=O)(=O)c1ccc(N=NN(C)C)cc1,.,3.4,1.69,.,.,.
Cc1sc(-n2c(C)cc(/C=N/n3cnnc3)c2C)c(C#N)c1C,0.2,0.9,1.67,0.1,89.4*,82.9*
Nc1nc(-c2ccco2)c(-c2ccco2)s1,0.2,13.2,-4.26,0.2,78.5*,77.3*
Fc1cccc(Cl)c1Cn1nnc2c(NCc3ccccn3)ncnc21,.,2.9,0.501,.,.,.
CCOC(=O)C1=C(C)NC2=C(C(=O)CCC2)C1c1coc2ccccc2c1=O (configuration not stated),0.3,6.6,0.779,0.4,64.6*,68.5*
COc1cc(/C=N/N2CCN(c3ccccc3OC)CC2)ccc1O,1.6,-4.9,0.0515,0.9,13.3,-59.1
CCNc1nc(CN2CCOCC2)nc2sc3c(c12)CCC3,1,3.4,0.504,0.7,29.8,1.0
O=C(CSc1nnnn1-c1cccc2ccccc12)N1CCOCC1,2.9*,3.3,-0.0935,0.9,13.3,-194.6
Cc1cc(NC(=O)c2noc3c2CCc2ccccc2-3)n(-c2ccccc2)n1,1,.,1.05,1,-1.1,4.1
O=C(Nc1ccccc1Cl)N1CCn2c(nc3ccccc32)C1,0.8,-0.2,1.59,0.5,52.1*,22.3
CCc1cc(C)cc(OCCNC(=O)c2cncc(Br)c2)c1,0.8,9.1,-3.08,0.3,71.6*,23.1
COc1ccc(OC)c(S(=O)(=O)N2CCC(C(=O)NCCC3=CCCCC3)CC2)c1,.,.,-1.5,.,.,.
CCC(=O)c1ccc(N2CCN(C(=O)Cc3ccccc3)CC2)c(F)c1,0,6.1,0.328,0.2,78.1*,95.4*
O=C(NC1CCCC1)C(c1ccncc1)N(Cc1cccs1)C(=O)c1csnn1 (configuration not stated),0.5,8.1,0.784,0.6,37.4,53.7*
CCCCCCC(=O)NC(Nc1ccc(S(N)(=O)=O)cc1)C(Cl)(Cl)Cl (configuration not stated),0.5,5.9,-1.51,0.9,10.0,53.2*
CC(C)CC1C(C#N)=C(N)SC(N)=C1C#N,0.9,13.2,-0.849,0.6,42.2,13.2
O=C(NC1CCCC1)C(c1ccccc1)N(Cc1ccc2c(c1)OCO2)C(=O)Cc1cccs1 (configuration not stated),.,10.3,-5.86*,.,.,.
FC(F)(F)c1cccc(Cn2nnnc2-c2ccc(Cl)cc2)c1,0.4,16.3,-4.65,0.1,92.3*,61.3*
CC1Cc2cc(-c3csc(NC(=O)Cc4ccccc4)n3)ccc2N1S(C)(=O)=O (configuration not stated),0.4,7.5,-2.08,0.7,25.1,58.1*
CCOC(=O)c1c(C(C)(C)C)oc2ccc(O)cc12,0.9,14.2,-0.894,0.7,31.5,6.0
Cc1ccc(C(c2nnnn2CCc2ccccc2)N2CCC(C)CC2)cc1 (configuration not stated),.,9.5,-7.41*,.,.,.
CC(=O)c1ccc(-n2c(C)ccc2-c2ccccc2)cc1,0.2,-0.1,1.61,0.1,91.2*,79.7*
Cc1cc(/C=N/n2cnnc2)c(C)n1-c1ccccc1,0.3,3.9,0.622,0,100.0*,72.6*
Cn1c(=O)oc2cc(S(=O)(=O)NCc3ccccn3)ccc21,1,7.3,-0.202,0.8,24.2,-4.8
N[C@@H](Cc1ccc(O)cc1)c1nnc([C@H](CO)NC(=O)C2CCNCC2)o1,.,.,-0.659,.,.,.
